Source: ChEMBL document CHEMBL1149070, “Isolation of antirhinoviral sesquiterpenes from ginger (Zingiber officinale)” (J Nat Prod, 1994)

Columns and labels:
rhinovirus A1B = test: Antiviral activity against Rhinovirus 1B infected in human HeLa cells assessed as reduction in plaque formation per plate after 72 hrs; type: functional, organism-based, Human rhinovirus 1B; design: ED50: unit: ug/plate
Procedure, shortened: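 M-HeLa cells were seeded at 10⁶ per plate in MEM with 10% FCS and grown to confluence overnight. They were infected with RV1B at 100-200 pfu/plate for 1 h. Excess virus was replaced with an agarose overlay (MEM, FCS, tryptose broth) holding serial doubling dilutions from EtOH, final EtOH ≤1%. Plates ran 72 h at 33°, then were formol-saline fixed and methyl violet stained.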

HeLa [1] = test: Cytotoxicity against human HeLa cells upto 20 ug/plate; type: cell-based
Procedure, shortened: (§1)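 Cytotoxicity was judged in the plaque-assay plates: confluent M-HeLa monolayers under agarose overlay with sample added from EtOH doubling dilutions (≤1% EtOH), 72 h at 33°, then formol-saline fixed and methyl violet stained. Monolayers were inspected for cell destruction, altered appearance or thinning relative to cell controls (no virus, no sample) and virus controls, up to the top plate concentration.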

HeLa [2] = test: Cytotoxicity against human HeLa cells upto 1.35 ug/plate; type: cell-based; procedure, shortened: as §1

Row | IC50 (rhinovirus A1B; Rhinovirus A, HeLa, 72 h) | Structure (SMILES) | ED50 (rhinovirus A1B) | Activity (HeLa [1]) | Activity (HeLa [2])
1 |  | CC(C)=CCC[C@@H](C)c1ccc(C)cc1 | 20.4 µg | Non-toxic | 
2 |  | C=C(CCC=C(C)C)[C@H]1CC=C(C)CC1 | 14.3 µg | Non-toxic | 
3 | 0.44 µM | C=C1C=C[C@H]([C@H](C)CCC=C(C)C)CC1 | 0.9 µg | Non-toxic | 
4 |  | c1ccc(C2CCc3ccccc3O2)cc1 (stereo unspecified) [FLAVANE] | 0.27 µg |  | Non-toxic
5 |  | CC(C)=CCC[C@@H](C)[C@H]1C=CC(C)=CC1 | 1.9 µg | Non-toxic | 
